Results: ChEMBL document CHEMBL1121826, “Relation of conformation to antitumor activity of platinum(II) complexes of 1,2-cyclohexanediamine and 2-(aminomethyl)cyclohexylamine isomers against leukemia P388” (J Med Chem, 1981)
Several values for one entry are separate records, joined by “and”; a condition that tells them apart may be missing. Equal entries are not always repeated.

Key:
[1] = Therapeutic index was determined against leukemia P388 cells in mice; type: cell-based; settings: mouse
Method in brief: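 CDF1 mice implanted ip with 10^6 P388 cells on day 0 and dosed ip on days 1 and 5 (saline, or saline plus Tween 80 suspension if insoluble); 6 treated and 10 control mice. % T/C from median survival. TI is optimal dose divided by MED (lowest dose giving % T/C above 120), per the NCI platinum analogue protocol.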

P388 [2] = assay: Antitumor activity against leukemia P388 in CDF1 mice; type: functional, cell-based; settings: Mus musculus
Method in brief: (§1)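 CDF1 [(BALB/c × DBA/2)F1] mice given 10^6 P388 cells ip on day 0; treatment ip on days 1 and 5; insoluble complexes suspended in physiological saline with a few drops of Tween 80. Groups of 6 treated and 10 control mice. Median survival of treated (T) and control (C) groups calculated; activity expressed as % T/C.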

P388 [3] = assay: Minimum effective dose (MED) against leukemia P388 in CDF1 mice; type: functional, cell-based; settings: Mus musculus
Method in brief: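 P388 model in CDF1 mice: 10^6 cells ip on day 0, ip dosing on days 1 and 5; 6 treated and 10 control mice per group. Median survival days give % T/C. MED is the lowest dose at which % T/C exceeded 120.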

P388 [4] = assay: Optimal dose against leukemia P388 in CDF1 mice; type: functional, cell-based; settings: Mus musculus; method in brief: as §1
P388 [5] = assay: Toxic dose against leukemia P388 in CDF1 mice; type: functional, cell-based; settings: Mus musculus; method in brief: as §1

Substance	TI [1]	further results
0-Hexyl-1,3-diamine-platinum 2,2-dichloride [listing 1 of 2 here]	4	–
0-Hexyl-1,3-diamine-platinum 2,2-dichloride [listing 2 of 2 here]	–	T/C (P388 [2]): 206% and 127%; MED (P388 [3]): 1.56 mg/kg; Optimal dose (P388 [4]): 6.25 mg/kg; Toxic dose (P388 [5]): 12.5 mg/kg
CISPLATIN [listing 1 of 2 here]	4	–
CISPLATIN [listing 2 of 2 here]	–	T/C (P388 [2]): 230% (2×) and 134% (2×); MED (P388 [3]): 0.78 mg/kg; Optimal dose (P388 [4]): 3.12 mg/kg; Toxic dose (P388 [5]): 12.5 mg/kg
amcha (cis-d)-2-(aminomethyl)cyclohexylamine platinum (II) complex [listing 1 of 5 here]	>= 16	–
amcha (cis-d)-2-(aminomethyl)cyclohexylamine platinum (II) complex [listing 2 of 5 here]	32	–
amcha (cis-d)-2-(aminomethyl)cyclohexylamine platinum (II) complex [listing 3 of 5 here]	>= 4	–
amcha (cis-d)-2-(aminomethyl)cyclohexylamine platinum (II) complex [listing 4 of 5 here]	16	–
amcha (cis-d)-2-(aminomethyl)cyclohexylamine platinum (II) complex [listing 5 of 5 here]	–	T/C (P388 [2]): 160% [middle of 8 runs]; MED (P388 [3]): < 0.39 mg/kg
amcha (cis-l)-2-(aminomethyl)cyclohexylamine platinum (II) complex [listing 1 of 6 here]	>= 32	–
amcha (cis-l)-2-(aminomethyl)cyclohexylamine platinum (II) complex [listing 2 of 6 here]	32	–
amcha (cis-l)-2-(aminomethyl)cyclohexylamine platinum (II) complex [listing 3 of 6 here]	> 16	–
amcha (cis-l)-2-(aminomethyl)cyclohexylamine platinum (II) complex [listing 4 of 6 here]	> 8	–
amcha (cis-l)-2-(aminomethyl)cyclohexylamine platinum (II) complex [listing 5 of 6 here]	8	–
amcha (cis-l)-2-(aminomethyl)cyclohexylamine platinum (II) complex [listing 6 of 6 here]	–	T/C (P388 [2]): 148% [middle of 11 runs]; MED (P388 [3]): < 0.78 mg kg-1 (3×) and < 1.56 mg kg-1 and 0.78 mg kg-1
amcha (trans-d)-2-(aminomethyl)cyclohexylamine platinum (II) complex [listing 1 of 5 here]	16	–
amcha (trans-d)-2-(aminomethyl)cyclohexylamine platinum (II) complex [listing 2 of 5 here]	64	–
amcha (trans-d)-2-(aminomethyl)cyclohexylamine platinum (II) complex [listing 3 of 5 here]	>= 64	–
amcha (trans-d)-2-(aminomethyl)cyclohexylamine platinum (II) complex [listing 4 of 5 here]	>= 16	–
amcha (trans-d)-2-(aminomethyl)cyclohexylamine platinum (II) complex [listing 5 of 5 here]	–	T/C (P388 [2]): 160% [middle of 8 runs]; MED (P388 [3]): < 0.78 mg/kg; Toxic dose (P388 [5]): 100 mg kg-1 and > 100 mg kg-1 (2×) and > 200 mg kg-1

Substance	TI [1]	further results
amcha (trans-l)-2-(aminomethyl)cyclohexylamine platinum (II) complex [listing 1 of 4 here]	4	–
amcha (trans-l)-2-(aminomethyl)cyclohexylamine platinum (II) complex [listing 2 of 4 here]	16	–
amcha (trans-l)-2-(aminomethyl)cyclohexylamine platinum (II) complex [listing 3 of 4 here]	>= 16	–
amcha (trans-l)-2-(aminomethyl)cyclohexylamine platinum (II) complex [listing 4 of 4 here]	–	T/C (P388 [2]): 158% [middle of 10 runs]; Optimal dose (P388 [4]): 12.5 mg kg-1 (3×) and 25 mg kg-1 and > 25 mg kg-1
dach (cis)-1,2-cyclohexanediamine platinum (II) complex [listing 1 of 4 here]	>= 8	–
dach (cis)-1,2-cyclohexanediamine platinum (II) complex [listing 2 of 4 here]	4	–
dach (cis)-1,2-cyclohexanediamine platinum (II) complex [listing 3 of 4 here]	16	–
dach (cis)-1,2-cyclohexanediamine platinum (II) complex [listing 4 of 4 here]	–	T/C (P388 [2]): 144% [middle of 10 runs]; Optimal dose (P388 [4]): 25 mg kg-1 (4×) and 12.5 mg kg-1
dach (trans-d)-1,2-cyclohexanediamine platinum (II) complex [listing 1 of 5 here]	8	–
dach (trans-d)-1,2-cyclohexanediamine platinum (II) complex [listing 2 of 5 here]	16	–
dach (trans-d)-1,2-cyclohexanediamine platinum (II) complex [listing 3 of 5 here]	13	–
dach (trans-d)-1,2-cyclohexanediamine platinum (II) complex [listing 4 of 5 here]	>= 8	–
dach (trans-d)-1,2-cyclohexanediamine platinum (II) complex [listing 5 of 5 here]	–	T/C (P388 [2]): 151% [middle of 12 runs]
dach (trans-l)1,2-cyclohexanediamine platinum (II) complex [listing 1 of 2 here]	>= 4	–
dach (trans-l)1,2-cyclohexanediamine platinum (II) complex [listing 2 of 2 here]	–	MED (P388 [3]): < 1.56 mg/kg; Optimal dose (P388 [4]): 6.25 mg/kg; Toxic dose (P388 [5]): 25 mg/kg
dach (trans-l)-1,2-cyclohexanediamine platinum (II) complex [listing 1 of 4 here]	>= 16	–
dach (trans-l)-1,2-cyclohexanediamine platinum (II) complex [listing 2 of 4 here]	8	–
dach (trans-l)-1,2-cyclohexanediamine platinum (II) complex [listing 3 of 4 here]	4	–
dach (trans-l)-1,2-cyclohexanediamine platinum (II) complex [listing 4 of 4 here]	–	T/C (P388 [2]): 182% [middle of 10 runs]
